The list is not random: actives were taken first. Their share in the collection is about 3.5%.
RGS4 pot – potentiators or activators of RGS4 | HEK293 M3R/inducible RGS4, carbachol calcium flux Fluo4; stronger effect = lower value | B-score at 10 µM | 0.92% of 310,000 active;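 active = B-score of the integrated calcium signal more than 4 SD below the library mean, with starting fluorescence not abnormally high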;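 note: negative B-score means reduced calcium response which marks RGS4 activation or potentiation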
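test system = M3R-expressing HEK293 line, RGS4 induced by doxycycline | probe or stimulus = carbachol at ECmax as muscarinic agonist stimulus | timing = dye loading 30 min 37 °C, buffer rest 30 min RT | signal = calcium dye Fluo4 fluorescence | evaluation = B score from integrated fluorescence ratio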
MrgX1 antag – antagonists of human MrgX1 receptor; B-score at 10 µM; MRGX1-HEK293 calcium flux, Fluo-4, BAM8-22 antagonism; stronger effect = lower value; 1.3% of 310,000 active; Q96LB2;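 active = calcium-response B-score plate-corrected more than 3 library SD below zero, starting fluorescence within 5 deviations, no agonist response on first addition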;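 note: peak minus trough fluorescence over baseline after final BAM8-22 challenge near maximal dose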
Target sequence (Q96LB2 whole entry, looked up): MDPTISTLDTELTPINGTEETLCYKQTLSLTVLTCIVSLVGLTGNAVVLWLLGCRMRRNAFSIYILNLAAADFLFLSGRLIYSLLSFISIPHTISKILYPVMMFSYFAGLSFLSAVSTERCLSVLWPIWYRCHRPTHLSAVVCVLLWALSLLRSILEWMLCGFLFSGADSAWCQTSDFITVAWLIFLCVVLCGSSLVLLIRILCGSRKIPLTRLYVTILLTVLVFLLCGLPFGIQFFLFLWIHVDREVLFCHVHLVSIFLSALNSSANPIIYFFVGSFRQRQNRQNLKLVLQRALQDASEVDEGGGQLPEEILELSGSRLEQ
RGS4 inh – inhibitors of human RGS4. P49798. HEK293 M3R/RGS4 inducible, Fluo-4 calcium flux; stronger effect = higher value; triggered by carbachol at its EC20. B-score at 10 µM. 0.45% of 310,000 active. AID 463165;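 active = B-score, a plate-corrected calcium signal, over three deviations above library mean, with baseline fluorescence within five deviations of library mean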;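 note: RGS4 expression induced by doxycycline in cells with stable M3 receptor; B-score is computed from the integrated fluorescence ratio over baseline after carbachol; higher B-score means a larger calcium signal and so more RGS4 inhibition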
MrgX1 allo act – human MrgX1 positive allosteric modulation, primary screen; Q96LB2; MrgX1-HEK293, Fluo-4 calcium flux, FDSS; stronger effect = higher value; B-score at 10 µM; 0.63% of 310,000 active; AID 588675;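 active = plate-corrected calcium response at least 3 library SD above typical, normal starting fluorescence, not activating the receptor alone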;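 note: compound read alongside a low EC10 to EC30 dose of BAM8-22 agonist; peak minus trough fluorescence over baseline measured at the second addition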
MrgX1 ag – agonists of human MrgX1 receptor | AID 588627 | B-score at 10 µM | 0.44% of 310,000 active | Q96LB2 | MrgX1-HEK293 cells, Fluo-4 calcium fluorescence, agonist mode; stronger effect = higher value;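 active = calcium response B-score plate-corrected fluorescence ratio at least 3 library SD, with starting fluorescence B-score inside 5 SD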
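System: HEK293 cells stably expressing human MrgX1 receptor; Dosing: test compound in the initial addition of three; Schedule: overnight plating, then 30 min 37 °C plus 30 min room-temperature dye loading; Detection: kinetic calcium dye fluorescence, Fluo-4 NW; Controls: per-plate positive and negative controls for Z′ factor.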
Starred values were filed as active, the others as inactive; i = inactive; x = no result given.

SMILES | RGS4 pot | MrgX1 antag | RGS4 inh | MrgX1 allo act | MrgX1 ag
O=C(O)c1ccccc1-c1ccccc1C(=O)Nc1ccccc1 | i | i | i | i | i
CCOC(=O)c1cnc(N)nc1C(F)(F)F | i | i | i | i | i
CCCCn1c(N)c(N(CCOC)C(=O)c2ccc(COc3ccccc3)o2)c(=O)[nH]c1=O | i | i | i | i | i
CC1CC(C)CN(C(=O)c2ccccc2Nc2ccc(SC(F)F)cc2)C1 (stereo not given) | -7.4* | i | i | i | i
COc1ccc(S(=O)(=O)Nc2ccccc2C(=O)NCc2cccnc2)cc1OC | i | i | i | i | i
CCOc1cc(/C=C2\SC(=S)N(NC(=O)c3cccnc3)C2=O)ccc1O | i | -5.9* | i | i | i
COc1ccc(-c2nn(-c3ccccc3)cc2/C=N/NC(=O)c2ccc(Br)o2)cc1 | -8.1* | i | i | i | i
Cc1ccc(OCC(=O)NCCNC(=O)c2cccnc2)cc1C | i | i | i | i | i
COc1ccc(Cl)cc1NC(=O)C1COc2ccccc2O1 (stereo not given) | i | i | i | i | i
CN(Cc1nc(Cc2ccccc2F)no1)Cc1cccc2ncccc12 | i | i | i | i | i
CCCCc1cc(=O)oc2cc(C)cc(OCC(=O)NC(Cc3ccc(Cl)cc3)C(=O)O)c12 (stereo not given) | -8.4* | i | i | i | i
CC(C)N1C(=O)CCC1C(=O)N1CCC(Cc2ccccc2)CC1 (stereo not given) | i | -5.9* | i | i | i
CC(=O)c1cccc(N(CC(=O)Nc2ccccc2C(=O)N2CCCC2)S(C)(=O)=O)c1 | i | i | i | i | i
Cn1nc(-c2ccc(Cl)cc2)nc2c(=O)n(C)c(=O)nc1-2 | i | -4.6* | i | i | i
O=C(Nc1ccccc1Cc1ccccc1)c1oc2ccccc2c1COc1ccccc1 | i | -5.5* | i | i | i
NNc1ncnc2c1cnn2-c1ccccc1 | i | i | i | i | i
CC(C)CC(=O)O/N=C1\C(=O)N(Cc2ccc(Cl)cc2)c2ccc([N+](=O)[O-])cc21 | i | i | 6.4* | i | i
CCN1CCN(Cc2ccc(NC(=O)c3ccc(C)c(NC(=O)c4ccno4)c3)cc2C(F)(F)F)CC1 | i | i | i | i | i
N#CCC(=O)N1CCN(C=O)CC1 | i | -5.5* | i | i | i
O=C(NC1CCCCC1)C1CC(=O)N(Cc2ccccc2)C1 (stereo not given) | i | i | i | i | i
COC(CNC(=O)c1cn(C)c2ccc(S(=O)(=O)N(C)C3CCCCC3)cc2c1=O)OC | i | i | i | i | i
O=C(NCCOc1ccccc1F)C1CCC(=O)N(CC2CCCCC2)C1 (stereo not given) | i | x | i | x | x
Cc1occc1C(=O)NC(C)C1CCCO1 (stereo not given) | i | -9.3* | i | i | i
CC(=O)N1N=C(c2ccc(C)cc2)OC1c1ccc(Br)cc1 (stereo not given) | i | i | i | i | i
CC1(C)CC(=O)C(C2C3=C(CC(C)(C)CC3=O)Oc3ccc4ccccc4c32)C(=O)C1 (stereo not given) | i | i | i | i | 40*
Cc1cc(C)c2sc(N(CCCN(C)C)C(=O)c3ccc(S(=O)(=O)N(C)C4CCCCC4)cc3)nc2c1 | -8* | i | i | i | i
C=C(C)COc1ccc(-c2ncnc(C(F)(F)F)c2-c2ccc(OC)cc2)c(O)c1 | -7.1* | i | i | i | i
O=C(NN1C(=O)/C(=C/c2ccc(O)cc2)SC1=S)c1ccccc1O | i | -7.8* | i | i | i
